Assay results taken from ChEMBL document CHEMBL4765336, “Discovery of coumarin derivatives as potent and selective cyclin-dependent kinase 9 (CDK9) inhibitors with high antitumour activity” (Eur J Med Chem, 2020).

Assays:
[1] = Oral bioavailability in ICR mouse at 30 mg/kg measured up to 24 hrs by LC-MS/MS analysis; format: ADME, organism-based; details: in vivo
How it was run: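 ICR mice (9 per route) received 30 mg/kg p.o. or 2.0 mg/kg i.v. Plasma was sampled to 24 h and analysed by LC-MS/MS. F (%) = AUC0-∞(oral)/AUC0-∞(iv) × dose(iv)/dose(oral) × 100.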

[2] = Metabolic stability in monkey liver microsomes assessed as half life at 1 uM incubated up to 60 mins in presence of NADPH by LC-MS/MS analysis; format: ADME, Macaca mulatta, Microsome; details: rhesus monkey
How it was run: (§1)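 Liver microsomes (0.5 mg/mL) incubated at 37 °C with compound at 1.0 μM final, 3 mM MgCl2 and 1 mM NADPH in 100 mM PBS pH 7.4. Samples taken at 0, 5, 15, 30, 60 min; remaining parent measured by LC-MS/MS. k = −slope, T1/2 = 0.693/k, CLint = k/microsomal protein concentration. Midazolam served as control.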

[3] = target: Cyclin-C/Cyclin-dependent kinase 19 (Homo sapiens, UniProt Q9BWU1); experiment: Inhibition of CDK19/Cyclin C (unknown origin) preincubated for 20 mins followed by ATP addition and measured after 120 mins in presence of [33P-gamma] ATP by hotspot kinase assay; format: protein-complex assay
How it was run: (§2)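 Radiometric filter-binding assay: kinase and substrate in 20 mM Hepes pH 7.5, 10 mM MgCl2, 1 mM EGTA, 0.02% Brij35, 0.02 mg/mL BSA, 0.1 mM Na3VO4, 2 mM DTT, 1% DMSO. Compound (top 1/10/27 μM, 3-fold serial dilutions) preincubated 20 min at 25 °C. ATP plus [γ-33P]ATP added to 10 μM final, reacted 120 min at 25 °C. IC50 from curve fit, duplicate mean.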

[4] = Metabolic stability in monkey liver microsomes assessed as intrinsic clearance at 1 uM incubated up to 60 mins in presence of NADPH by LC-MS/MS analysis; format: ADME, Macaca mulatta, Microsome; details: rhesus monkey, read-out: CLH; how it was run: as §1
[5] = Toxicity in BALB/c nude mouse xenografted with human MV4-11 cells assessed as body weight loss at 40 mg/kg, iv administered once daily for 21 days and measured 2 or 3 times per week; format: organism-based; details: in vivo, 504 h, time 21 day
How it was run: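 Female BALB/c nude mice, six weeks old, with subcutaneous right-flank MV4-11 xenografts (5 million cells in PBS mixed 1:1 with Matrigel). Daily intravenous dosing started at tumour size 150–200 mm³, 6 mice per group, for 21 consecutive days. Vehicle was dimethylacetamide 20%/polyoxyethylated castor oil 40%/anhydrous ethanol 40%. Body weight was recorded two or three times weekly, and mortality was monitored throughout treatment.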

[6] = target: Cyclin-dependent kinase 4/cyclin D1 (Homo sapiens, UniProt P11802); experiment: Inhibition of CDK4/Cyclin D1 (unknown origin) preincubated for 20 mins followed by ATP addition and measured after 120 mins in presence of [33P-gamma] ATP by hotspot kinase assay; format: protein-complex assay; how it was run: as §2
[7] = Initial plasma concentration in ICR mouse at 2 mg/kg, iv measured up to 24 hrs by LC-MS/MS analysis; format: ADME, organism-based
How it was run: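 Male ICR mice (25.1–28.8 g, n=9), fasted 12 h, given a single i.v. dose of 2.0 mg/kg at 0.4 mg/mL in DMSO/PEG200/saline (1:1:3). Blood sampled at 0, 0.083, 0.25, 0.5, 1, 2, 4, 8, 24 h. Plasma ACN-precipitated and quantified by LC-MS/MS. Parameters derived from composite mean plasma concentration-time data.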

Chain of Cyclin-dependent kinase 4/cyclin D1 (P11802 whole entry): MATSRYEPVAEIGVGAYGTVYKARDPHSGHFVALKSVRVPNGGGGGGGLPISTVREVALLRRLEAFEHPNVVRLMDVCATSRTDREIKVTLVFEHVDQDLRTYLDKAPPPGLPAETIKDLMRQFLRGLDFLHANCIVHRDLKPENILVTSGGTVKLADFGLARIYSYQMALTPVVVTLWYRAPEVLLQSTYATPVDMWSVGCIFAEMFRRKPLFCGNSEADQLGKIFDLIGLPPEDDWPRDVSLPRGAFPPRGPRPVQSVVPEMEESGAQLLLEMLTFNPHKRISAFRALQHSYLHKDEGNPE
Chain of Cyclin-dependent kinase 4/cyclin D1 (P24385 whole entry, further chain): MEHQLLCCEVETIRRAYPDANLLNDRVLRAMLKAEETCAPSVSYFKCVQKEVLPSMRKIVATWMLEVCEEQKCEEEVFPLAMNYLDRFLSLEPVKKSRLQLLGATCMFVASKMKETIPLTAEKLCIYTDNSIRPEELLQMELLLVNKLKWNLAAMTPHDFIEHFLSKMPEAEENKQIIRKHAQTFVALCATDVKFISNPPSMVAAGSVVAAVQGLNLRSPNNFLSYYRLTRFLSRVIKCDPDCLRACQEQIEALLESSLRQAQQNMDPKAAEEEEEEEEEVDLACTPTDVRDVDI
Chain of Cyclin-C/Cyclin-dependent kinase 19 (Q9BWU1 whole entry): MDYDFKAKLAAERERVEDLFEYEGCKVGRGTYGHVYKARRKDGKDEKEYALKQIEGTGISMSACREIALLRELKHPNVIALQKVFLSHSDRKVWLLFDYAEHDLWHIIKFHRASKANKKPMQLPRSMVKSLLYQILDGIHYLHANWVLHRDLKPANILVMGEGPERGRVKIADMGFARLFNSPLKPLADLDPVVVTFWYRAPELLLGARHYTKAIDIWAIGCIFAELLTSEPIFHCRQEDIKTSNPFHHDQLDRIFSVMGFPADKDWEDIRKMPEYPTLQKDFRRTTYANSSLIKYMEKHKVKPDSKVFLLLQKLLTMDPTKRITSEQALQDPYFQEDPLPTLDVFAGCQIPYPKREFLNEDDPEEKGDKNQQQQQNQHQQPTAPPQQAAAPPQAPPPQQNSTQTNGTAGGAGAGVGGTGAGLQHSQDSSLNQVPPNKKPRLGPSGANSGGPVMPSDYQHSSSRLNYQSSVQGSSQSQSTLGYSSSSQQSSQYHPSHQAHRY
Chain of Cyclin-C/Cyclin-dependent kinase 19 (P24863 whole entry, further chain): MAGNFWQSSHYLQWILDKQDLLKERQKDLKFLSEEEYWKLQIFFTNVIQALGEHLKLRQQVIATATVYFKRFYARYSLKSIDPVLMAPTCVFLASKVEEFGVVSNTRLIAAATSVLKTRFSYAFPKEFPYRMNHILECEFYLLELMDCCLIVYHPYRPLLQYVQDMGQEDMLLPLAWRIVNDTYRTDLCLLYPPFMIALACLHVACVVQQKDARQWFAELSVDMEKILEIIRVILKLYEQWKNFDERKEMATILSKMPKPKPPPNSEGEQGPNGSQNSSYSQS

COc1cc(F)ccc1-c1nc(Nc2ccc3c(N4CCOCC4)c(C(C)=O)c(=O)oc3c2)ncc1F
bioavailability [1]: 14.3%
half-life at 1 µM [2]: 24.2 min
IC50 [3]: 15.5 µM
microsomal CLint at 1 µM [4]: 57.3 µL/min/mg
Activity [5]: Non-Toxic
IC50 [6]: 0.471 µM
C0 at 24 h [7]: 3060 ng/mL
